Measurements published in ChEMBL document CHEMBL1126276, “Synthesis and antimalarial properties of 1-imino derivatives of 7-chloro-3-substituted-3,4-dihydro-1,9(2H,10H)-acridinediones and related structures” (J Med Chem, 1992).
Where “and” joins values, the source holds several entries; their conditions need not be identical. Equal entries are not always repeated.

Key:
Type in all cases: functional
Plasmodium berghei [1] = experiment: Antimalarial activity in Plasmodium berghei infected mice (Mus musculus) after subcutaneous 320 mg/kg dose
In short: (§1)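 Normal drug-sensitive P. berghei strain in mice. Compound dissolved or suspended in sesame or peanut oil, given parenterally as a single subcutaneous dose 72 h postinfection.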

Plasmodium berghei [2] = experiment: Antimalarial activity in Plasmodium berghei infected mice (Mus musculus) after 160 mg/kg subcutaneous dose
In short: (§2)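 […] in mice infected with a normal drug-sensitive P. berghei strain. Compound dissolved or suspended in sesame or peanut oil, given as a single subcutaneous dose 72 h postinfection.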

Plasmodium berghei [3] = experiment: Antimalarial activity in Plasmodium berghei infected mice (Mus musculus) after 320 mg/kg subcutaneous dose; in short: as §2
Plasmodium berghei [4] = experiment: Antimalarial activity in Plasmodium berghei infected mice (Mus musculus) after 20 mg/kg subcutaneous dose; in short: as §2
Plasmodium berghei [5] = experiment: Antimalarial activity in Plasmodium berghei infected mice (Mus musculus) after 40 mg/kg subcutaneous dose; in short: as §2
Plasmodium berghei [6] = experiment: Antimalarial activity in Plasmodium berghei infected mice (Mus musculus) after subcutaneous 640 mg/kg dose; in short: as §1
Plasmodium berghei [7] = experiment: (§3) Antimalarial activity in Plasmodium berghei infected mice (Mus musculus) after 80 mg/kg subcutaneous dose; in short: as §2
Plasmodium berghei [8] = experiment: Antimalarial activity in Plasmodium berghei infected mice (Mus musculus) after subcutaneous 160 mg/kg dose; in short: as §1
Plasmodium berghei [9] = experiment: as §3; in short: as §1; remark: listed apart in the source
Plasmodium berghei [10] = experiment: Antimalarial activity Plasmodium berghei infected mice (Mus musculus) after 640 mg/kg subcutaneous dose; in short: as §2

CC1C(=O)c2c(nc3ccc(Cl)cc3c2O)CC1c1ccc(Cl)cc1Cl (configuration not stated)
No. of cured mice (Plasmodium berghei [1]): 2
Delta mean survival time (Plasmodium berghei [2]): 15
Delta mean survival time (Plasmodium berghei [3]): 17
Delta mean survival time (Plasmodium berghei [4]): 8.2
Delta mean survival time (Plasmodium berghei [5]; 40 mg/kg): 10 and 9.3
No. of cured mice (Plasmodium berghei [6]): 5
Delta mean survival time (Plasmodium berghei [7]): 1.18
No. of cured mice (Plasmodium berghei [8]): 2
No. of cured mice (Plasmodium berghei [9]): 2

N=C1CC(c2cccc(C(F)(F)F)c2)Cc2c1c(=O)c1cc(Cl)ccc1n2O (configuration not stated)
Delta mean survival time (Plasmodium berghei [2]): 3.8
Delta mean survival time (Plasmodium berghei [3]): 7.6
Delta mean survival time (Plasmodium berghei [10]): 8.2
Delta mean survival time (Plasmodium berghei [5]): 1.4
Delta mean survival time (Plasmodium berghei [7]): 3.4

O=C1CC(c2c(Cl)cccc2Cl)Cc2c1c(=O)c1cc(Cl)ccc1n2O (configuration not stated)
No. of cured mice (Plasmodium berghei [1]): 3
Delta mean survival time (Plasmodium berghei [2]): 5.8
Delta mean survival time (Plasmodium berghei [3]): 23.9
Delta mean survival time (Plasmodium berghei [4]): 0.7
Delta mean survival time (Plasmodium berghei [10]): 11.2
Delta mean survival time (Plasmodium berghei [5]): 1.5
No. of cured mice (Plasmodium berghei [6]): 2
Delta mean survival time (Plasmodium berghei [7]): 5.1
No. of cured mice (Plasmodium berghei [8]): 1

O=C1CC(c2cccc(C(F)(F)F)c2)Cc2c1c(=O)c1cc(Cl)ccc1n2[O-].[Na+] (configuration not stated)
No. of cured mice (Plasmodium berghei [1]): 3
Delta mean survival time (Plasmodium berghei [2]): 13.8
Delta mean survival time (Plasmodium berghei [3]): 16
Delta mean survival time (Plasmodium berghei [4]): 6.4
Delta mean survival time (Plasmodium berghei [5]): 7.8
No. of cured mice (Plasmodium berghei [6]): 5
Delta mean survival time (Plasmodium berghei [7]): 10

O=c1c2c(n(O)c3ccc(Cl)cc13)CC(c1cccc(C(F)(F)F)c1)C/C2=N\C1CCN(Cc2ccccc2)CC1 (configuration not stated)
Delta mean survival time (Plasmodium berghei [2]): 8.6
Delta mean survival time (Plasmodium berghei [3]): 8.4
Delta mean survival time (Plasmodium berghei [10]): 11.1
Delta mean survival time (Plasmodium berghei [5]): 6.8
No. of cured mice (Plasmodium berghei [6]): 1
Delta mean survival time (Plasmodium berghei [7]): 3.8
No. of cured mice (Plasmodium berghei [8]): 2

O=C1CC(c2cccc3ccccc23)Cc2c1c(=O)c1cc(Cl)ccc1n2O (configuration not stated)
No. of cured mice (Plasmodium berghei [1]): 2
Delta mean survival time (Plasmodium berghei [2]): 6.9
Delta mean survival time (Plasmodium berghei [3]): 5.7
Delta mean survival time (Plasmodium berghei [10]): 13.7
No. of cured mice (Plasmodium berghei [6]): 4
Delta mean survival time (Plasmodium berghei [7]): 2.3

CCN(CC)CCO/N=C1\CC(c2ccc(Cl)c(Cl)c2)Cc2c1c(=O)c1cc(Cl)ccc1n2O (configuration not stated)
Delta mean survival time (Plasmodium berghei [2]): 2.1
Delta mean survival time (Plasmodium berghei [3]): 3.7
Delta mean survival time (Plasmodium berghei [10]): 8.7
Delta mean survival time (Plasmodium berghei [7]): 0.9

O=C1CC(c2ccc(Cl)c(Cl)c2)Cc2nc3ccc(Cl)cc3c(O)c21 (configuration not stated)
No. of cured mice (Plasmodium berghei [1]): 1
Delta mean survival time (Plasmodium berghei [2]): 7.7
Delta mean survival time (Plasmodium berghei [3]): 10.2
Delta mean survival time (Plasmodium berghei [10]): 11.2
No. of cured mice (Plasmodium berghei [6]): 2
Delta mean survival time (Plasmodium berghei [7]): 2.1
No. of cured mice (Plasmodium berghei [8]): 1

O=C1CC(C2CCCCC2)Cc2c1c(=O)c1cc(Cl)ccc1n2O (configuration not stated)
Delta mean survival time (Plasmodium berghei [2]): 2.9
Delta mean survival time (Plasmodium berghei [3]): 6.5
Delta mean survival time (Plasmodium berghei [10]): 12.7
No. of cured mice (Plasmodium berghei [6]): 1
Delta mean survival time (Plasmodium berghei [7]): 2.5

COc1ccc2nc3c(c(O)c2c1)C(=O)CC(c1ccc(C(F)(F)F)cc1)C3 (configuration not stated)
Delta mean survival time (Plasmodium berghei [2]): 2.9
Delta mean survival time (Plasmodium berghei [3]): 2.3
Delta mean survival time (Plasmodium berghei [10]): 4.4
Delta mean survival time (Plasmodium berghei [5]): -0.3
Delta mean survival time (Plasmodium berghei [7]): 0.1

CCN(CC)Cc1cccc(/N=C2\CC(c3ccc(Cl)c(Cl)c3)Cc3c2c(=O)c2cc(Cl)ccc2n3O)c1 (configuration not stated)
No. of cured mice (Plasmodium berghei [1]): 4
Delta mean survival time (Plasmodium berghei [2]): 10.3
Delta mean survival time (Plasmodium berghei [3]): 22.6
Delta mean survival time (Plasmodium berghei [4]): 1.6
Delta mean survival time (Plasmodium berghei [10]): 42.6
Delta mean survival time (Plasmodium berghei [5]): 6.6
No. of cured mice (Plasmodium berghei [6]): 4
Delta mean survival time (Plasmodium berghei [7]): 8
No. of cured mice (Plasmodium berghei [8]): 2

O=C1CC(c2ccc(C(F)(F)F)cc2)Cc2nc3ccc(Br)cc3c(O)c21 (configuration not stated)
No. of cured mice (Plasmodium berghei [1]): 3
Delta mean survival time (Plasmodium berghei [2]): 4.4
Delta mean survival time (Plasmodium berghei [3]): 10.6
Delta mean survival time (Plasmodium berghei [4]): 3.6
Delta mean survival time (Plasmodium berghei [10]): 12.8
Delta mean survival time (Plasmodium berghei [5]): 5
No. of cured mice (Plasmodium berghei [6]): 4
Delta mean survival time (Plasmodium berghei [7]): 3
No. of cured mice (Plasmodium berghei [8]): 1

CSCCC/N=C1\CC(c2ccc(Cl)c(Cl)c2)Cc2c1c(=O)c1cc(Cl)ccc1n2O (configuration not stated)
Delta mean survival time (Plasmodium berghei [2]): 1.7
Delta mean survival time (Plasmodium berghei [3]): 4.1
Delta mean survival time (Plasmodium berghei [10]): 3.7
No. of cured mice (Plasmodium berghei [6]): 1

CCN(CC)CC/N=C1\CC(c2cc(OC)c(OC)c(OC)c2)Cc2c1c(=O)c1cc(Cl)ccc1n2O (configuration not stated)
Delta mean survival time (Plasmodium berghei [2]): 1.2
Delta mean survival time (Plasmodium berghei [3]): 5
Delta mean survival time (Plasmodium berghei [10]): 6
Delta mean survival time (Plasmodium berghei [5]): 0.8

C/N=C1\CC(c2ccc(Cl)c(Cl)c2)Cc2c1c(=O)c1cc(Cl)ccc1n2O (configuration not stated)
Delta mean survival time (Plasmodium berghei [2]): 6.4
Delta mean survival time (Plasmodium berghei [3]): 10.7
Delta mean survival time (Plasmodium berghei [10]): 10.8
No. of cured mice (Plasmodium berghei [6]): 3
Delta mean survival time (Plasmodium berghei [7]): 3.3

CN(C)CCC/N=C1\CC(c2ccc([N+](=O)[O-])cc2)Cc2nc3ccc(Cl)cc3c(O)c21 (configuration not stated)
Delta mean survival time (Plasmodium berghei [2]): 8.6
Delta mean survival time (Plasmodium berghei [3]): 11.6
Delta mean survival time (Plasmodium berghei [4]): 0.4
Delta mean survival time (Plasmodium berghei [10]): 11.8
Delta mean survival time (Plasmodium berghei [5]): 1
No. of cured mice (Plasmodium berghei [6]): 1
Delta mean survival time (Plasmodium berghei [7]): 3
